A selection: hits, their analogues and other compounds. The true share with any hit is near 4.1%.
KCNQ1 pot = potentiates or activates the human KCNQ1 potassium channel; CHO-K1 KCNQ1, thallium flux FluxOR fluorescence; stronger effect = higher value; B-score at 10 µM; 310,000 compounds, 0.35% hits;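 active = fluorescence ratio B-score, a plate-corrected score, at least three library SD, with initial intensity B-score within 5 SD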
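Test system: CHO-K1 cells stably expressing KCNQ1 / Medium: assay buffer / Also added: depolarizing K+/Tl+ stimulus, K2SO4 and Tl2SO4 each 12.5 mM in 5x stock / Incubation: 90 min dye loading and 20 min compound exposure, both at room temperature / Signal: thallium influx via FluxOR fluorescence, kinetic imaging / Evaluation: B score of baseline-normalized fluorescence ratio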
KCNK3 inh = human KCNK3 channel inhibition, primary screen | O14649 | CHO-KCNK3 thallium flux, FluxOR fluorescence; stronger effect = lower value | B-score at 10 µM | 340,000 compounds, 0.84% hits | AID 602410;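 active = B-score under library mean minus 4 SD, starting fluorescence ratio at most library mean plus 5 SD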;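 note: more negative B-score means stronger inhibition of thallium flux through KCNK3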
KCNQ1 inh = blocks the human KCNQ1 potassium channel; P51787; CHO-K1 KCNQ1, FluxOR thallium flux fluorescence; stronger effect = higher value; B-score at 10 µM; 310,000 compounds, 1.3% hits; AID 2642;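 active = compounds whose thallium flux B-score, printed positive for inhibition, exceeds three library SD while starting fluorescence stays within three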;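 note: channel opened by potassium depolarization with thallium stimulus after 20 min compound exposure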
Cl transport mod = modulates chloride dependent transport by human KCC2. KCC2 cells, thallium flux FluoZin-2 fluorescence. B-score of Tl+ flux slope (higher = more flux/activation; lower = inhibition) at 10 µM. 190,000 compounds, 2.2% hits;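 active = thallium flux slope and its plate-corrected score both differing from the plate sample mean at a set confidence after two filtering rounds, in either direction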;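 note: slope of fluorescence scaled to starting intensity during 10 to 20 s after thallium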
Target sequence (Q9H2X9 whole entry, looked up): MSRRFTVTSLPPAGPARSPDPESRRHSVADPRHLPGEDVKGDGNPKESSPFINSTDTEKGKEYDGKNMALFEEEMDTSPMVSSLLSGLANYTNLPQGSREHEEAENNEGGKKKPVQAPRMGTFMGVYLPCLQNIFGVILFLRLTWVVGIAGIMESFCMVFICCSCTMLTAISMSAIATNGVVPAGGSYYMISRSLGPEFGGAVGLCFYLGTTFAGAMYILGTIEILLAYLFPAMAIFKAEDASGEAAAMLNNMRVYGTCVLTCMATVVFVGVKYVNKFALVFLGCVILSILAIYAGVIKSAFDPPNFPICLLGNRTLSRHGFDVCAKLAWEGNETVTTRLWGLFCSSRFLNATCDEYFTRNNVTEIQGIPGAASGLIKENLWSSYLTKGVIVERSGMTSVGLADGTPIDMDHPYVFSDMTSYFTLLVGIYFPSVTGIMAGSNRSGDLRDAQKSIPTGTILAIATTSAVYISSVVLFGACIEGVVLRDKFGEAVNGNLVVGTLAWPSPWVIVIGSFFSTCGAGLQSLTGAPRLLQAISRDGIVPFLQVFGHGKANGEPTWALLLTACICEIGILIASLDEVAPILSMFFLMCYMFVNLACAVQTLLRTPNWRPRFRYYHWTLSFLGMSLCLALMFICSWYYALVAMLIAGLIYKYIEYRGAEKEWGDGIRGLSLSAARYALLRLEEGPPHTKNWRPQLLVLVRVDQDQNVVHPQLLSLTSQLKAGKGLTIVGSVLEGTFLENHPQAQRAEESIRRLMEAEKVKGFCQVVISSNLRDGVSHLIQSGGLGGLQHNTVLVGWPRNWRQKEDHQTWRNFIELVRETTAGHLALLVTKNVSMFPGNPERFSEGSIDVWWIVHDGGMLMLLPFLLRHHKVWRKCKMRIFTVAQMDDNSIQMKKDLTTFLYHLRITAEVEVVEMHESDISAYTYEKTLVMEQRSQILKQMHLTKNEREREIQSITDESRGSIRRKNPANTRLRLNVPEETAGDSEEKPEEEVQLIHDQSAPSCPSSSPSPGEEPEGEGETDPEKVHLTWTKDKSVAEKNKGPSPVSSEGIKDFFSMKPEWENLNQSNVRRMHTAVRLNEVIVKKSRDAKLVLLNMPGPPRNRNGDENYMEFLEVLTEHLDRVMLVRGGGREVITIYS
hERG protect = hERG (human) protection from proarrhythmic block. CHO-hERG, FluxOR thallium flux, dofetilide IC70 present. activation (rescue from dofetilide block), less the hit threshold, % at 10 µM. 310,000 compounds, 0.51% hits. AID 1511;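 active = activation above the mean of controls blocked by dofetilide plus 5 SD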;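 note: thallium influx through hERG after potassium depolarization seen as dye fluorescence rise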
KCNK9 inh = inhibitors of human KCNK9 two-pore domain potassium channel; Q9NPC2; HEK293 KCNK9, FluxOR thallium flux fluorescence; stronger effect = lower value; B-score at 10 µM; 310,000 compounds, 1.2% hits; AID 488922;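 active = ratio B-score over 3 SD below the library mean, with starting fluorescence within 5 SD of its mean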;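 note: negative B-score means less thallium flux so channel inhibition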
KCC2 sec1 = KCC2 (human) modulation, secondary assay | shares compounds with Cl transport mod | HEK293-KCC2, thallium flux, FluoZin2 fluorescence; stronger effect = higher value | normalised thallium flux (F/F0 slope) at 10 µM | 3,700 compounds, 15% hits;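 active = thallium flux slope above the same plate's solvent-only control mean plus 3 SD; inconclusive = the two replicate wells disagree; inactive = no significant difference from solvent-only control wells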
KCC2 bumet counter = bumetanide-insensitive thallium flux in KCC2 cells with ouabain, counter-screen | shares compounds with Cl transport mod | HEK293-KCC2 + bumetanide/ouabain, thallium flux FluoZin2; stronger effect = higher value | normalized thallium flux at 10 µM | 3,700 compounds, 49% hits;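 active = thallium entry rate above the same plate's blocked-transporter control wells by more than 3 SD; inconclusive = the two repeat wells disagree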;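 note: raw slope of fluorescence over initial fluorescence between 10 and 20 s after thallium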
KCC2 sec2 = confirmation of human KCC2 transport modulators. HEK293-KCC2, thallium flux FluoZin2 fluorescence; actives lie on both sides; F/F0 rise rate, 10–20 s post-thallium. AID 1715. normalized thallium flux at 10 µM. shares compounds with Cl transport mod. 3,700 compounds, 23% hits;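 active = thallium flux slope more than 3 SD above or below the plate's solvent-only control mean, mostly below; inconclusive = the two repeat wells disagreed; inactive = no significant shift from solvent-only controls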;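 note: raw slope with 0.1% DMSO as baseline and bumetanide as block control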
HEK counter1 = acts in parental HEK cells, KCC2 counter-screen | shares compounds with Cl transport mod | 3,700 compounds, 46% hits | AID 1716 | HEK293 parental cells, thallium flux FluoZin2, ouabain; baseline-ratio fluorescence slope, 10–20 s after thallium | thallium flux rate (normalised fluorescence) at 10 µM;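 active = thallium flux rate significantly above the same plate's solvent-only control wells, beyond their mean plus 3 SD; inconclusive = the two replicate wells gave conflicting results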
KCC2 ouabain = KCC2 (human) modulation, ouabain retest. HEK293-KCC2, thallium flux FluoZin2 fluorescence; bidirectional: low = inhibitor, high = activator. shares compounds with Cl transport mod. raw Tl+ flux slope (below DMSO = inhibition, above = activation) at 10 µM. 3,700 compounds, 48% hits;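 active = thallium flux slope beyond 3 SD from same-plate DMSO control mean in most replicates, usually higher, sometimes lower; inconclusive = repeat tests gave conflicting results; inactive = no significant difference from controls in most replicates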;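 note: slope of initial-normalized fluorescence between seconds 10 and 20 after thallium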
HEK293 Tl flux2 = acts in parental HEK cells, second KCC2 counter-screen. shares compounds with Cl transport mod. HEK293 parental, thallium flux FluoZin-2 fluorescence slope. thallium flux slope at 10 µM. 3,700 compounds, 33% hits. AID 1718;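 active = thallium flux slope above the same plate's solvent-control mean plus 3 SD in both duplicate wells; inconclusive = duplicate wells that disagreed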;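 note: run without ouabain in cells lacking the KCC2 cotransporter; slope of fluorescence scaled to its starting value between 10 and 20 s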
* marks the source's active call; other numbers are inactive results; i = inactive; ? = inconclusive; / = no result shown; ! = not active in a repeat.

SMILES | KCNQ1 pot | KCNK3 inh | KCNQ1 inh | Cl transport mod | hERG protect | KCNK9 inh | KCC2 sec1 | KCC2 bumet counter | KCC2 sec2 | HEK counter1 | KCC2 ouabain | HEK293 Tl flux2
CCCCCCCCCCC(=O)NNC(=O)c1c(O)c2ccccc2n(CC)c1=O | i | / | i | 5.2* | -7 | i | 0.015 | 0.015* | 0.031 | 0.0099* | 0.019 | 0.012
NC(=O)COc1ccccc1/C=C1/SC(=O)N(CC(=O)N2CCc3ccccc3C2)C1=O | i | i | i | -3.4* | -10 | i | 0.0058 | 0.0049 | 0.023* | 0.007 | 0.016* | 0.0091
COc1ccc(N(C)S(=O)(=O)c2ccc(Cl)c(C(=O)NCCc3ccc(Cl)cc3)c2)cc1 | i | i | i | -6.1* | -8 | i | 0.013 | 0.0031 | 0.018* | 0.0054* | 0.0095* | 0.0086
CC1=CC(=O)N(c2ccc(C)cc2)C1c1ccc(Cl)cc1 (stereo not drawn) | i | i | i | 0.27 | -8 | i | / | / | / | / | / | /
COc1ccc(/C(O)=C2/C(=O)C(=O)N(CCN(C)C)C2c2ccccn2)cc1OC (stereo not drawn) | i | i | i | 4* | -7 | i | 0.0089 | 0.0074 | 0.029 | ? | 0.021 | ?
Cc1sc2ncn(CC(=O)OCC(=O)NC(C)(C)C)c(=O)c2c1C | i | i | i | / | -6 | i | 0.0068 | 0.005 | 0.03 | 0.008 | 0.019 | 0.011
Cc1[nH]c2ccccc2c1Cc1n[nH]c(=S)o1 | i | i | i | -3.4* | -2 | i | 0.0086 | 0.0062 | 0.022* | 0.0067 | 0.041* | 0.0096
Cc1noc(C)c1COc1ccc(C(=O)OCC(=O)NC2CCCCC2C)cc1 (stereo not drawn) | / | i | / | 0.82 | / | / | 0.009 | 0.0055 | 0.033 | 0.008 | 0.018 | ?
CC1(CCc2ccccc2)NC(=S)N(c2ccc(Cl)cc2)N1 (stereo not drawn) | i | i | i | -0.03 | -6 | i | / | / | / | / | / | /
O=S(=O)(c1ccc(F)cc1)N1CCC(O)(c2ccc3c(c2)OCO3)CC1 | i | i | i | -4.3* | -5 | i | 0.0071 | 0.0038 | 0.028 | 0.0076 | 0.015* | 0.0099
COc1ccc(CNCC(O)(c2ccccc2)c2ccc(F)cc2)cc1 (stereo not drawn) | i | i | i | / | -12 | i | / | / | / | / | / | /
O=C(CC(=O)c1ccccc1[N+](=O)[O-])c1ccccc1 | i | / | i | / | -3 | i | / | / | / | / | / | /
O=C(CNC(=O)/C(=C\c1ccc(Br)cc1)NC(=O)c1ccccc1)OCc1ccccc1 | i | i | i | -6.1* | 1 | i | 0.0066 | 0.0046 | 0.021* | 0.0077 | 0.012* | 0.01
COCCNc1oc(-c2ccccc2Cl)nc1C#N | i | i | i | -3.8* | -14 | i | 0.0078 | 0.0055 | 0.03 | 0.0068 | 0.02 | 0.0089
C=CCn1c(-c2ccc(Cl)cc2)c[nH]c1=S | i | i | i | 5.2* | -9 | i | ? | 0.029* | 0.034 | 0.011* | 0.026 | ?
CCN(CC)c1ccc(NC(=S)NC(=O)c2cccs2)cc1 | i | i | i | 21* | 6.5* | i | 0.016* | 0.079* | 0.038 | 0.084* | 0.051* | 0.02*
O=C(COC(=O)CNC(=O)c1ccccc1)NC1CCCC1 | / | i | / | / | / | / | / | / | / | / | / | /
CCCCNC(=S)Nc1ccc(Cl)cc1 | i | i | i | -0.02 | -15 | i | / | / | / | / | / | /
COc1cccc(CN(C)C(=O)c2ccc(NS(=O)(=O)c3ccc4[nH]c(=O)[nH]c4c3)cc2)c1OC | i | i | i | / | -9 | i | / | / | / | / | / | /
O=C(NC(=S)NCCC1=CCCCC1)c1ccc(Br)o1 | 33* | i | i | 59* | 20* | i | ? | 0.066* | 0.075* | 0.077* | 0.077* | 0.07*
Cc1cccc(C(=O)NC(=S)Nc2ccc(S(=O)(=O)N(C)c3ccccc3)cc2)c1 | i | i | i | 2.5* | -5 | i | 0.0083 | 0.014* | 0.03 | 0.0077 | 0.026* | 0.012*
O=C(C[C@H]1C/C=C\CC[C@H](Cc2ccc(F)cc2)C(=O)OC[C@H]2CCCN2C1=O)NCCO | / | i | / | / | / | / | / | / | / | / | / | /
FC(F)(F)c1cc(-c2ccco2)nc(NCc2cccnc2)n1 | i | i | i | / | -9 | i | 0.0075 | 0.0045 | 0.03 | 0.0065 | 0.018 | 0.0097
COc1ccc(CC(=O)Nc2nc(-c3cccnc3)cs2)cc1 | i | i | i | 0.2 | -5 | i | / | / | / | / | / | /
N#Cc1nc(-c2ccco2)oc1N1CCN(Cc2ccccc2)CC1 | i | i | i | / | -10 | i | 0.0081 | 0.006 | 0.026* | 0.0069 | 0.028* | 0.0098
SMILES | KCNQ1 pot | KCNK3 inh | KCNQ1 inh | Cl transport mod | hERG protect | KCNK9 inh | KCC2 sec1 | KCC2 bumet counter | KCC2 sec2 | HEK counter1 | KCC2 ouabain | HEK293 Tl flux2
O=C(CN(c1ccc(Cl)cc1)S(=O)(=O)c1ccccc1)N/N=C/c1ccco1 | i | i | i | -1.9 | -13 | i | / | / | / | / | / | /
Cc1ccc(S(=O)(=O)N2CCN(C(=O)COc3ccc(Br)cc3)CC2)cc1 | / | i | / | / | / | / | / | / | / | / | / | /
C/C=C(\C)C(=O)OC1c2c(ccc3ccc(=O)oc23)OC(C)(C)C1OC(C)=O (stereo not drawn) | i | i | i | -2.1 | -10 | i | / | / | / | / | / | /
COc1ccc(/C=C2\CCc3ccccc3C2=O)cc1CN1CCOCC1 | i | i | i | -5* | -8 | i | ? | ? | 0.023* | 0.0072 | ? | 0.01
Cc1ccc(NC2=CC(=O)CC(c3ccco3)C2)c(N)c1 (stereo not drawn) | i | i | i | -0.6 | -9 | i | / | / | / | / | / | /
S=c1[nH]c2cc3ccccc3cc2[nH]1 | i | i | i | 3.3*! | -12 | i | 0.017 | 0.0076* | ? | 0.0091* | 0.016 | ?
CCC(C)[C@H](NC(=O)[C@@H]1Cc2c([nH]c3ccccc23)C2c3ccccc3C(=O)N21)C(=O)NCC1CCCO1 (stereo partly drawn) | i | i | i | / | -14 | i | / | / | / | / | / | /

From PubChem
